Measured values taken from ChEMBL document CHEMBL5329156, “Discovery and development of novel substituted monohydrazides as potent antifungal agents” (RSC Med Chem, 2023).
In brackets after ≈: the same amount, converted by molar mass. Activity calls are given as the source filed them. The calls are words filed in the database; no cut-off is given here.

Experiments:
[1] = tested on: Candida albicans; assay: Antifungal activity against Candida albicans ATCC 10231 assessed as fungal growth inhibition by double dilution method; format: functional
Outline: (§1)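 Broth microdilution after CLSI M27-A3/M38-A2 with minor changes. Single colony grown overnight in YPD at 35 °C, 200 rpm. Compound final range 0.06-31.3 µg/mL; incubated 48 h at 35 °C.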

[2] = tested on: Candida albicans; assay: Antifungal activity against Candida albicans ATCC 64124 assessed as fungal growth inhibition by double dilution method; format: functional
Outline: (§2)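 Broth microdilution after CLSI M27-A3/M38-A2 with minor modifications. A single colony was grown overnight in YPD at 35 °C with shaking at 200 rpm. Cells were mixed 1:1 with compound (final 0.06-31.3 µg/mL, from DMSO stocks) and incubated 48 h at 35 °C.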

[3] = tested on: Candida albicans; assay: Antifungal activity against itraconazole/fluconazole susceptible Candida albicans ATCC MYA-2876 assessed as fungal growth inhibition by double dilution method; format: functional; outline: as §2
[4] = tested on: Candida albicans; assay: Antifungal activity against itraconazole/fluconazole resistant Candida albicans ATCC 90819 assessed as fungal growth inhibition by double dilution method; format: functional; outline: as §2
[5] = tested on: Candida albicans; assay: Antifungal activity against itraconazole/fluconazole susceptible Candida albicans ATCC MYA-2310 assessed as fungal growth inhibition by double dilution method; format: functional; outline: as §2
[6] = tested on: Candida albicans; assay: Antifungal activity against itraconazole/fluconazole resistant Candida albicans ATCC MYA-1237 assessed as fungal growth inhibition by double dilution method; format: functional; outline: as §2
[7] = tested on: Candida albicans; assay: Antifungal activity against itraconazole/fluconazole resistant Candida albicans ATCC MYA-1003 assessed as fungal growth inhibition by double dilution method; format: functional; outline: as §2
[8] = tested on: Nakaseomyces glabratus; assay: Antifungal activity against Candida glabrata ATCC 2001 assessed as fungal growth inhibition by double dilution method; format: functional; outline: as §1
[9] = tested on: Pichia kudriavzevii; assay: Antifungal activity against Pichia kudriavzevii ATCC 6258 assessed as fungal growth inhibition by double dilution method; format: functional; outline: as §1
[10] = tested on: Nakaseomyces glabratus; assay: Antifungal activity against Candida glabrata ATCC 22019 assessed as fungal growth inhibition by double dilution method; format: functional; outline: as §1
[11] = tested on: [Candida] auris; assay: Antifungal activity against Candida auris AR Bank # 0384 assessed as fungal growth inhibition by double dilution method; format: functional; conditions: Candidozyma auris; outline: as §1
[12] = tested on: [Candida] auris; assay: Antifungal activity against Candida auris AR Bank # 0390 assessed as fungal growth inhibition by double dilution method; format: functional; conditions: Candidozyma auris; outline: as §1
[13] = tested on: Cryptococcus neoformans; assay: Antifungal activity against Cryptococcus neoformans ATCC MYA-895 assessed as fungal growth inhibition by double dilution method; format: functional; outline: as §1
[14] = tested on: Aspergillus terreus; assay: Antifungal activity against Aspergillus terreus ATCC MYA-3633 assessed as fungal growth inhibition by double dilution method; format: functional
[15] = tested on: Aspergillus fumigatus; assay: Antifungal activity against Aspergillus fumigatus NRRL 163 assessed as fungal growth inhibition by double dilution method; format: functional
[16] = tested on: Aspergillus flavus; assay: Antifungal activity against Aspergillus flavus ATCC MYA-3631 assessed as fungal growth inhibition by double dilution method; format: functional
[17] = tested on: Aspergillus nidulans; assay: Antifungal activity against Aspergillus nidulans ATCC 38163 assessed as fungal growth inhibition by double dilution method; format: functional
[18] = tested on: Aspergillus fumigatus; assay: Antifungal activity against Aspergillus fumigatus NRRL 5109 assessed as fungal growth inhibition by double dilution method; format: functional
[19] = tested on: Aspergillus fumigatus; assay: Antifungal activity against Aspergillus fumigatus NRRL 6113 assessed as fungal growth inhibition by double dilution method; format: functional
[20] = tested on: [Candida] auris; assay: Antifungal activity against Candida auris AR Bank # 381 assessed as fungal growth inhibition by double dilution method; format: functional; conditions: Candidozyma auris; outline: as §1
[21] = tested on: [Candida] auris; assay: Antifungal activity against Candida auris AR Bank # 382 assessed as fungal growth inhibition by double dilution method; format: functional; conditions: Candidozyma auris; outline: as §1
[22] = tested on: [Candida] auris; assay: Antifungal activity against Candida auris AR Bank # 383 assessed as fungal growth inhibition by double dilution method; format: functional; conditions: Candidozyma auris; outline: as §1
[23] = tested on: [Candida] auris; assay: Antifungal activity against Candida auris AR Bank # 384 assessed as fungal growth inhibition by double dilution method; format: functional; conditions: Candidozyma auris; outline: as §1
[24] = tested on: [Candida] auris; assay: Antifungal activity against Candida auris AR Bank # 385 assessed as fungal growth inhibition by double dilution method; format: functional; conditions: Candidozyma auris; outline: as §1
[25] = tested on: [Candida] auris; assay: Antifungal activity against Candida auris AR Bank # 386 assessed as fungal growth inhibition by double dilution method; format: functional; conditions: Candidozyma auris; outline: as §1
[26] = tested on: [Candida] auris; assay: Antifungal activity against Candida auris AR Bank # 387 assessed as fungal growth inhibition by double dilution method; format: functional; conditions: Candidozyma auris; outline: as §1
[27] = tested on: [Candida] auris; assay: Antifungal activity against Candida auris AR Bank # 388 assessed as fungal growth inhibition by double dilution method; format: functional; conditions: Candidozyma auris; outline: as §1
[28] = tested on: [Candida] auris; assay: Antifungal activity against Candida auris AR Bank # 389 assessed as fungal growth inhibition by double dilution method; format: functional; conditions: Candidozyma auris; outline: as §1
[29] = tested on: [Candida] auris; assay: Antifungal activity against Candida auris AR Bank # 390 assessed as fungal growth inhibition by double dilution method; format: functional; conditions: Candidozyma auris; outline: as §1
[30] = tested on: Candida duobushaemulonii; assay: Antifungal activity against Candida duobushaemulonii AR Bank # 391 assessed as fungal growth inhibition by double dilution method; format: functional; conditions: Candidozyma duobushaemuli; outline: as §1
[31] = tested on: Candida duobushaemulonii; assay: Antifungal activity against Candida duobushaemulonii AR Bank # 392 assessed as fungal growth inhibition by double dilution method; format: functional; conditions: Candidozyma duobushaemuli; outline: as §1
[32] = tested on: [Candida] haemuloni; assay: Antifungal activity against Candida haemulonii AR Bank # 393 assessed as fungal growth inhibition by double dilution method; format: functional; conditions: Candidozyma haemuli; outline: as §1
[33] = tested on: Candida duobushaemulonii; assay: Antifungal activity against Candida duobushaemulonii AR Bank # 394 assessed as fungal growth inhibition by double dilution method; format: functional; conditions: Candidozyma duobushaemuli; outline: as §1
[34] = tested on: [Candida] haemuloni; assay: Antifungal activity against Candida haemulonii AR Bank # 395 assessed as fungal growth inhibition by double dilution method; format: functional; conditions: Candidozyma haemuli; outline: as §1
[35] = tested on: Kodamaea ohmeri; assay: Antifungal activity against Kodamaea ohmeri AR Bank # 396 assessed as fungal growth inhibition by double dilution method; format: functional; outline: as §1
[36] = tested on: Pichia kudriavzevii; assay: Antifungal activity against Pichia kudriavzevii AR Bank # 397 assessed as fungal growth inhibition by double dilution method; format: functional; outline: as §1
[37] = tested on: Clavispora lusitaniae; assay: Antifungal activity against Clavispora lusitaniae AR Bank # 398 assessed as fungal growth inhibition by double dilution method; format: functional; outline: as §1
[38] = tested on: Saccharomyces cerevisiae; assay: Antifungal activity against Saccharomyces cerevisiae AR Bank # 399 assessed as fungal growth inhibition by double dilution method; format: functional; outline: as §1
[39] = tested on: Saccharomyces cerevisiae; assay: Antifungal activity against Saccharomyces cerevisiae AR Bank # 400 assessed as fungal growth inhibition by double dilution method; format: functional; outline: as §1
[40] = tested on: Candida albicans; assay: Antibiofilm activity against Candida albicans ATCC 10231 assessed as reduction in biofilm production at 1.96 to 3.9 microg/ml by biofilm formation assay; format: functional, organism-based; conditions: dose 1.96-3.9 µg/ml

| SMILES | MIC [1] [µg/mL] | MIC [2] [µg/mL] | MIC [3] [µg/mL] | MIC [4] [µg/mL] | MIC [5] [µg/mL] | MIC [6] [µg/mL] | MIC [7] [µg/mL] | MIC [8] [µg/mL] | MIC [9] [µg/mL] | MIC [10] [µg/mL] | MIC [11] [µg/mL] | MIC [12] [µg/mL] | MIC [13] [µg/mL] | MIC [14] [µg/mL] | MIC [15] [µg/mL] | MIC [16] [µg/mL] | MIC [17] [µg/mL] | MIC [18] [µg/mL] | MIC [19] [µg/mL] | MIC [20] [µg/mL] | other results |
| --- | --- | --- | --- | --- | --- | --- | --- | --- | --- | --- | --- | --- | --- | --- | --- | --- | --- | --- | --- | --- | --- |
| O=C(NNc1ccc(Cl)cc1)c1ccccn1 | 0.12 (≈ 0.484 µM) | 0.98 (≈ 3.96 µM) | 1.95 (≈ 7.87 µM) | 0.24 (≈ 0.969 µM) | 0.98 (≈ 3.96 µM) | 0.98 (≈ 3.96 µM) | 0.98 (≈ 3.96 µM) | 1.95 (≈ 7.87 µM) | 1.95 (≈ 7.87 µM) | 3.9 (≈ 15.7 µM) | 1.95 (≈ 7.87 µM) | 1.95 (≈ 7.87 µM) | 0.49 (≈ 1.98 µM) | 3.9 (≈ 15.7 µM) | > 31.3 | 31.3 (≈ 126 µM) | 0.49 (≈ 1.98 µM) | 7.8 (≈ 31.5 µM) | 15.6 (≈ 63 µM) | 1.95 (≈ 7.87 µM) | MIC [21]: 3.9 µg/mL (≈ 15.7 µM); MIC [22]: 1.95 µg/mL (≈ 7.87 µM); MIC [23]: 1.95 µg/mL (≈ 7.87 µM); MIC [24]: 1.95 µg/mL (≈ 7.87 µM); MIC [25]: 0.98 µg/mL (≈ 3.96 µM); MIC [26]: 1.95 µg/mL (≈ 7.87 µM); MIC [27]: 1.95 µg/mL (≈ 7.87 µM); MIC [28]: 0.98 µg/mL (≈ 3.96 µM); MIC [29]: 1.95 µg/mL (≈ 7.87 µM); MIC [30]: 0.98 µg/mL (≈ 3.96 µM); MIC [31]: 0.98 µg/mL (≈ 3.96 µM); MIC [32]: 0.49 µg/mL (≈ 1.98 µM); MIC [33]: 0.4 µg/mL (≈ 1.61 µM); MIC [34]: 0.12 µg/mL (≈ 0.484 µM); MIC [35]: 0.24 µg/mL (≈ 0.969 µM); MIC [36]: 0.24 µg/mL (≈ 0.969 µM); MIC [37]: 0.98 µg/mL (≈ 3.96 µM); MIC [38]: 0.98 µg/mL (≈ 3.96 µM); MIC [39]: 0.98 µg/mL (≈ 3.96 µM); Activity [40]: Active |
| O=C(NNc1cc(F)ccc1F)c1ccccn1 | 0.12 (≈ 0.482 µM) | 1.95 (≈ 7.82 µM) | 3.9 (≈ 15.6 µM) | 0.98 (≈ 3.93 µM) | 1.95 (≈ 7.82 µM) | 1.95 (≈ 7.82 µM) | 0.98 (≈ 3.93 µM) | 3.9 (≈ 15.6 µM) | 0.24 (≈ 0.963 µM) | 3.9 (≈ 15.6 µM) | 0.24 (≈ 0.963 µM) | 0.98 (≈ 3.93 µM) | 0.49 (≈ 1.97 µM) | 0.98 (≈ 3.93 µM) | > 31.3 | 3.9 (≈ 15.6 µM) | 0.49 (≈ 1.97 µM) | 15.6 (≈ 62.6 µM) | > 31.3 | 1.95 (≈ 7.82 µM) | MIC [21]: 0.24 µg/mL (≈ 0.963 µM); MIC [22]: 0.49 µg/mL (≈ 1.97 µM); MIC [23]: 1.95 µg/mL (≈ 7.82 µM); MIC [24]: 0.49 µg/mL (≈ 1.97 µM); MIC [25]: 0.12 µg/mL (≈ 0.482 µM); MIC [26]: 0.49 µg/mL (≈ 1.97 µM); MIC [27]: 0.49 µg/mL (≈ 1.97 µM); MIC [28]: 0.49 µg/mL (≈ 1.97 µM); MIC [29]: 0.98 µg/mL (≈ 3.93 µM); MIC [30]: 0.49 µg/mL (≈ 1.97 µM); MIC [31]: 0.24 µg/mL (≈ 0.963 µM); MIC [32]: 0.98 µg/mL (≈ 3.93 µM); MIC [33]: 0.24 µg/mL (≈ 0.963 µM); MIC [34]: 0.24 µg/mL (≈ 0.963 µM); MIC [35]: 0.12 µg/mL (≈ 0.482 µM); MIC [36]: 0.24 µg/mL (≈ 0.963 µM); MIC [37]: 0.49 µg/mL (≈ 1.97 µM); MIC [38]: 1.95 µg/mL (≈ 7.82 µM); MIC [39]: 1.95 µg/mL (≈ 7.82 µM); Activity [40]: inactive |
